# Screens deposited in PubChem BioAssay by The Scripps Research Institute Molecular Screening Center.
# Hits are enriched below; roughly 4.6% of the tested compounds scored in any of these assays.
# TAAR1 antag – antagonists of human TAAR1. 360,000 tested, 1.5% active. inhibition, % at 3 µM. Q96RJ0. CHO RD-HGA16 TAAR1, Fluo-8 calcium fluorescence, antagonist;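 active = inhibition above a per-plate cutoff, the mean inhibition of test compounds on that plate plus 3 SD, cut at about 49% in these data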
# Target sequence (Q96RJ0 whole entry, looked up): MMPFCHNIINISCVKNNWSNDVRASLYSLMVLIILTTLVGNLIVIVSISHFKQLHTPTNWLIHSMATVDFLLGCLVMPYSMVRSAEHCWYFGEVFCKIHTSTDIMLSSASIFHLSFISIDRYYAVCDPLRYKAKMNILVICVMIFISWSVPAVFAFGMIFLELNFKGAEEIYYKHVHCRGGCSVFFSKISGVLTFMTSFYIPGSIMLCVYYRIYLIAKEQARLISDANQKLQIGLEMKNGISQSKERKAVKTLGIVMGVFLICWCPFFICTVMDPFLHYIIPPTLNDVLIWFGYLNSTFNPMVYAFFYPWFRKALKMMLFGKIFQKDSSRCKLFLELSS
#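 Test system: CHO RD-HGA16 cells bearing hTAAR1 | Reagent: β-PEA, EC80 | Compound dosing: 3 µM, single point | Schedule: Dye loading 75 min at 37 °C, then 30 min room temperature | Signal: Calcium fluorescence with Fluo-8 | Evaluation: Percent inhibition of PEA-evoked calcium signal, max/basal emission ratio | Control set: DMSO-only wells and EC80 β-PEA-stimulated wells | Repeats: Singlicate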
# OX1R antag-1 – OX1R (human) antagonism; O43613; OX1R-expressing cells, FRET antagonist read-out; inhibition, % at 6.6 µM; 330,000 tested, 1.8% active; AID 485270; in the data active = inhibition mostly above about 38%, no sharp cut-off; inactive = mostly below about 40%
# CHO parental Ca – counter-screen: ATP calcium response change in parental CHO cells. parental CHO-K1, ATP-induced calcium, Fluo-8 fluorescence. inhibition, % at 5.6 µM. 330,000 tested, 0.63% active. AID 463079;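 active = inhibition above that plate's mean sample inhibition plus 3 SD, cut at about 26% in these data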
#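 Assay system: untransfected parental CHO cell line. Also added: ATP agonist challenge. Dosing: one dose, 5.6 µM nominal. Measured by: Fluo-8 fluorescence. Read-out: % inhibition. Benchmarks: ATP wells versus no-ATP DMSO wells. Repeats: no replicates.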
# TAAR1 ag – agonists of human TAAR1; CHO RD-HGA16 TAAR1, Fluo-8 calcium fluorescence; vehicle wells 0%, saturating PEA agonist 100%; activation, % at 3 µM; 360,000 tested, 0.99% active;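 active = activation above the mean activation of all test compounds in the run plus 3 SD, cut at about 38% in these data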
#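 Assay system: CHO-derived RD-HGA16 cells with stable Gα16 and human TAAR1; timing: 17-24 h seeding, 75 min 37 °C dye, 30 min RT; read-out: % activation from peak over basal fluorescence ratio, DMSO-to-PEA scaled; measured by: kinetic Fluo-8 calcium fluorescence; benchmarks: low control DMSO, high control PEA (EC100); doses: 3 µM single concentration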
# GPR7 antag – antagonists of human GPR7 (neuropeptides B/W receptor 1). P48145. GPR7-expressing cells, fluorescence antagonist assay. inhibition, % at 4.4 µM. 290,000 tested, 1.1% active; in the data active = inhibition above about 16%, passing the limit was not always enough;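 also: cells stimulated with the agonist NPW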
# Target sequence (P48145 whole entry, looked up): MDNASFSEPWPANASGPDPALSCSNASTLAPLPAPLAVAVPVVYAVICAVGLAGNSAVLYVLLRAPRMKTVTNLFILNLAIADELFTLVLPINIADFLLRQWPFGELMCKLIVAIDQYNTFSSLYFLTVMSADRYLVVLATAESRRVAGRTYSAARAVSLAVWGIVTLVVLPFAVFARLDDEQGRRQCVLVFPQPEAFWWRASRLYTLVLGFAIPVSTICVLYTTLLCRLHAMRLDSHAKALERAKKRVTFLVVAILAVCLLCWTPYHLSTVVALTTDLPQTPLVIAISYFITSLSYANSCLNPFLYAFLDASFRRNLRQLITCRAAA
# OX1R antag-2 – blocks the human orexin 1 receptor | O43613 | CHO/OX1R cells, Fluo-8 calcium fluorescence, orexin A | inhibition, % at 5 µM | 330,000 tested, 0.43% active | AID 434989;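 active = inhibition above its plate's threshold, mean inhibition of all tested compounds on the plate plus 3 SD, cut at about 37% in these data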
# TAAR1 nonsel count – nonselective antagonist in TAAR1 antagonist counter-screen | counterscreen cell line, calcium fluorescence, antagonist mode | inhibition, % at 3 µM | AID 651780 | 2,400 tested, 77% active | shares compounds with TAAR1 antag; in the data active = inhibition above about 22%;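 also: CHO-Ga16 host cells stimulated with ATP at an EC80 level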
# TAAR1 antag conf – confirmation of human TAAR1 antagonists | 2,400 tested, 40% active | TAAR1-expressing cells, fluorescence antagonist read-out | shares compounds with TAAR1 antag | inhibition, % at 3 µM; in the data active = inhibition above about 49%;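 also: CHO-Ga16 host cells challenged with agonist PEA near its EC80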
# Ga16 nonsel ag – nonselective Ga16 agonism, counter-screen. activation, % at 3 µM. AID 651953. shares compounds with TAAR1 antag. 2,400 tested, 18% active. Ga16-expressing cells, calcium fluorescence, agonist counterscreen; in the data active = activation above about 12%
# TAAR1 ag counter – counter-screen for human TAAR1 antagonists: TAAR1 agonists | activation, % at 3 µM | shares compounds with TAAR1 antag | 2,400 tested, 2% active | hTAAR1 cell line, fluorescence activation, agonist mode; in the data active = activation above about 37%;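 also: CHO cells stably expressing TAAR1 with calcium dye readout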
# Hits are given with their value; i = inactive; nt = not tested or not shown.
SMILES,TAAR1 antag,OX1R antag-1,CHO parental Ca,TAAR1 ag,GPR7 antag,OX1R antag-2,TAAR1 nonsel count,TAAR1 antag conf,Ga16 nonsel ag,TAAR1 ag counter
COc1ccccc1N1CCN(C(=O)c2oc3ccccc3c2C)CC1,i,nt,nt,i,nt,nt,nt,nt,nt,nt
CCOC(=O)C1=NN(C(=O)COc2ccccc2)C(O)(c2ccc(Cl)cc2)C1 (stereo not drawn),i,i,i,i,i,i,nt,nt,nt,nt
Cc1cccc(NC(=O)c2oc3ccc(S(=O)(=O)N4CCOCC4)cc3c2C)c1C,58.2,i,i,i,i,i,31.5,51.2,i,i
CS(=O)(=O)c1ccc(-n2nnc3ccccc32)c([N+](=O)[O-])c1,i,i,i,i,i,i,nt,nt,nt,nt
C[C@H](CO)N1C[C@H](C)[C@@H](CN(C)C(=O)Nc2ccc3c(c2)OCO3)Oc2c(NC(=O)Nc3ccc4c(c3)OCO4)cccc2C1=O,69,i,i,i,nt,i,31,53,i,i
CCN(CC(=O)Nc1c(F)cccc1F)C(=O)CSc1ccccc1,97,i,i,i,nt,i,i,i,i,i
COC(=O)c1ccc(C)c(NC(=O)CCSc2ccc(Cl)cc2)c1,i,i,i,i,i,i,nt,nt,nt,nt
COCOCCn1cc(CN2CCS(=O)(=O)N(Cc3ccc(-c4ccc(OC)nc4)cc3)C(C(C)C)C2=O)nn1 (stereo not drawn),i,nt,nt,i,nt,nt,nt,nt,nt,nt
CCOC(=O)C1=C(C(=O)OCC)C2N(Cc3ccc(Br)cc3)c3ccccc3[C@@]23C[C@@H](C(=O)OC)N(S(=O)(=O)c2ccc(F)cc2)C3=N1 (stereo partly drawn),i,nt,nt,i,nt,nt,nt,nt,nt,nt
CC(C)(C)[C@@H]1COC(=O)[C@H](Cc2ccc(F)cc2)C/C=C\C[C@H](CC(=O)N(CCO)Cc2ccccc2)C(=O)N1,50,i,i,i,nt,i,i,i,i,i
CCCCN(C(=O)c1cc(S(=O)(=O)N2CCOCC2)ccc1N1CCOCC1)c1ccccc1,i,nt,nt,i,nt,nt,nt,nt,nt,nt
O=C(Nc1nc(-c2cccs2)cs1)c1ccc(Cl)cc1,i,i,i,i,i,i,nt,nt,nt,nt
N#CCc1ccccc1C(=O)OCC(=O)N(Cc1ccccc1)Cc1ccccc1,64,i,i,i,nt,i,29,51,i,i
CN1C=CC(=C[N+](=O)[O-])N(C)C1=O,i,nt,nt,i,nt,nt,nt,nt,nt,nt
CCN=C(NCC)SC1CC(=O)N(c2ccc(OC)cc2)C1=O (stereo not drawn),65,i,i,i,i,i,30,55,12,i
Cc1ccc2nc3c(cc(C(=O)NCC4CCCO4)n3C)c(=O)n2c1 (stereo not drawn),nt,nt,nt,nt,i,nt,nt,nt,nt,nt
CNC[C@H]1OCc2cnnn2CCCC(=O)N([C@@H](C)CO)C[C@@H]1C,i,nt,nt,i,nt,nt,nt,nt,nt,nt
COc1ccccc1N1CCN(C(=O)c2oc3ccc(F)cc3c2C)CC1,53.5,i,i,i,i,i,26.4,50.7,i,i
O=C(Nc1nnc([C@@H]2C[C@H](O)[C@@H](CO)O2)s1)c1ccc(Oc2ccccc2)cc1,i,nt,nt,i,nt,nt,nt,nt,nt,nt
Cc1nn(-c2ccccc2)c(Cl)c1C(=O)N1CCN(c2ncnc3c2cnn3-c2ccccc2)CC1,78,83,78,i,i,51,52,63,13,i
CCC(=O)c1ccc(OCC(=O)Nc2nc(-c3cccnc3)cs2)cc1,74,i,i,i,nt,i,37,55,i,i
O=C(CCC(=O)Nc1ccc(F)cc1)N/N=C/c1ccc(Br)cc1,53,i,i,i,i,i,i,i,i,i
CC1CCC(NC(=O)CSc2nnnn2C)CC1 (stereo not drawn),i,i,i,i,nt,i,nt,nt,nt,nt
COc1ccccc1N1CCN(C(=O)c2ccc(Br)o2)CC1,101.4,i,i,i,nt,i,i,i,i,i
Cc1cccc(N2CCN(C3=NC(=O)/C(=C\c4cn[nH]c4-c4ccccc4)S3)CC2)c1,61,i,i,i,i,i,41,59,i,i
SMILES,TAAR1 antag,OX1R antag-1,CHO parental Ca,TAAR1 ag,GPR7 antag,OX1R antag-2,TAAR1 nonsel count,TAAR1 antag conf,Ga16 nonsel ag,TAAR1 ag counter
O=C(NCc1cccs1)C1CC(c2ccc(Cl)c(Cl)c2)=NO1 (stereo not drawn),i,i,i,i,i,i,nt,nt,nt,nt
CCCCNc1c(-c2ccc(SC3CCCCC3)c(OC)c2)nc2ccc(C)cn12,74,i,i,i,nt,i,36,i,i,i
CC(C)(C)OC(=O)N1CCC2CCN(S(C)(=O)=O)CC21 (stereo not drawn),i,nt,nt,i,nt,nt,nt,nt,nt,nt
COCCCNC(=O)CN(c1cc(OC)ccc1OC)S(=O)(=O)c1ccccc1,i,i,i,i,i,i,nt,nt,nt,nt
Cc1ccccc1OCc1nc2ccccc2c(=O)n1/N=C/c1cn[nH]c1-c1ccccc1,63.9,i,i,i,i,i,26.7,56.3,i,i
CCC1CN(C(=O)N2CCC(C(=O)NCCc3ccc(OC)cc3OC)CC2)c2ccccc2O1 (stereo not drawn),56,i,i,i,i,i,35,54,i,i
CCN1/C(=C\C=C(C(C)=O)C(C)=O)Sc2ccccc21,i,i,i,i,i,i,nt,nt,nt,nt
